Test results taken from ChEMBL document CHEMBL1124947, “Cationic antiprotozoal drugs. Trypanocidal activity of 2-(4'-formylphenyl)imidazo[1,2-a]pyridinium guanylhydrazones and related derivatives of quaternary heteroaromatic compounds” (J Med Chem, 1990).

Key:
Type in all cases: functional
Mus musculus [1] = test: Trypanocidal Activity at I.C.E. value 0.85 when administered subcutaneously.
Procedure, shortened: (§1)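 Mice, in groups of five per dose, were given a standard inoculum of blood-stage T. rhodesiense that is lethal to all untreated controls, then dosed subcutaneously. Usually 11 dose levels were used (2^n × 0.42 mg/kg).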

Mus musculus [2] = test: Trypanocidal Activity at I.C.E. value 0.30 when administered perorally.
Mus musculus [3] = test: Trypanocidal Activity at I.C.E. value 0.75 when administered subcutaneously.; procedure, shortened: as §1
Mus musculus [4] = test: Trypanocidal Activity at I.C.E. value 0.24 when administered perorally.
Mus musculus [5] = test: Trypanocidal Activity at I.C.E. value 0.20 when administered subcutaneously.
Mus musculus [6] = test: Trypanocidal Activity at I.C.E. value 0.36 when administered perorally.
Mus musculus [7] = test: Trypanocidal Activity at I.C.E. value 0.72 when administered subcutaneously.; procedure, shortened: as §1
Mus musculus [8] = test: Trypanocidal Activity at I.C.E. value 0.32 when administered subcutaneously.
Procedure, shortened: (§2)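 Blood-stage T. rhodesiense infection came from a standard inoculum lethal to all untreated mice. Drug was given by subcutaneous injection to groups of five mice. Survival beyond 30 days counted as cure. […] Sub-curative doses scored 0, and data were normalized at each dose.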

Mus musculus [9] = test: Trypanocidal Activity at I.C.E. value 0.43 when administered perorally.
Mus musculus [10] = test: Trypanocidal Activity at I.C.E. value 0.70 when administered perorally.
Mus musculus [11] = test: Trypanocidal Activity at I.C.E. value 0.54 when administered subcutaneously.; procedure, shortened: as §2
[12] = test system: Trypanosoma brucei rhodesiense; test: In Vitro measurement of inhibition of thymidine uptake in cell culture of Trypanosoma rhodesiense; settings: read-out: ID50 (the source's name)
Procedure, shortened: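 Parasites harvested from infected rats and incubated 3 h across a drug concentration series, usually 0.1–100 µg/mL. Incorporation of radiolabeled thymidine measured. ID50 is the concentration (µg/mL) producing 50% inhibition.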

Mus musculus [13] = test: Trypanocidal Activity at I.C.E. value 0.56 when administered subcutaneously.; procedure, shortened: as §1
[14] = test system: Trypanosoma brucei rhodesiense; test: In Vitro measurement of inhibition of leucine uptake in cell culture of Trypanosoma rhodesiense; settings: read-out: ID50 (the source's name)
Procedure, shortened: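 Trypanosomes harvested from infected rats, cultured 3 h with several concentrations of drug, usually 0.1–100 µg/mL. Radiolabeled L-leucine uptake measured. ID50 is the concentration in µg/mL giving 50% inhibition of incorporation.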

Mus musculus [15] = test: Trypanocidal Activity at I.C.E. value 0.81 when administered subcutaneously.; procedure, shortened: as §1
Mus musculus [16] = test: Trypanocidal Activity at I.C.E. value 0.61 when administered perorally.

Cc1ccc(S(=O)(=O)O)cc1.Cc1ccc(S(=O)(=O)[O-])cc1.Cc1cccc2n1cc(/C=C/c1ccc(/C=N/NC(=N)N)cc1)[n+]2C
CD50 (Mus musculus [1]): 0.4 mg/kg | CD50 (Mus musculus [2]): 53 mg/kg

Br.Cc1cccc2n1cc(COc1ccc(/C=N/NC(=N)N3CCCC3)cc1)[n+]2C.[Br-]
CD50 (Mus musculus [3]): 0.4 mg/kg | CD50 (Mus musculus [4]): 53 mg/kg

Br.CN(C)C(=N)N/N=C/c1ccc(-c2c([N+](=O)[O-])n3ccccc3[n+]2C)cc1.[Br-]
CD50 (Mus musculus [5]): 0.8 mg/kg | CD50 (Mus musculus [6]): 53 mg/kg

Br.C[n+]1c(/C=C/c2ccc(/C=N/NC(=N)NO)cc2)cn2ccccc21.[Br-]
CD50 (Mus musculus [7]): 0.2 mg/kg

Br.C[n+]1c(-c2ccc(/C=N/NC(=N)N)cc2)c(Br)n2ccccc21.[Br-]
CD50 (Mus musculus [8]): 1.6 mg/kg | CD50 (Mus musculus [9]): 26 mg/kg

Br.C[n+]1c(-c2ccc(/C=N/NC(=N)N3CCCC3)cc2)cn2ccsc21.[Br-]
CD50 (Mus musculus [10]): 3.3 mg/kg | CD50 (Mus musculus [11]): 0.1 mg/kg

CN(C)C(=N)N/N=C/c1ccc(-c2cn3ccsc3[n+]2C)cc1.I.[I-]
IC50 [12]: 1 µg/mL | CD50 (Mus musculus [13]): 0.2 mg/kg | IC50 [14]: 1 µg/mL

Br.Cc1ccc2n(c1)cc(COc1ccc(/C=N/NC(=N)N)cc1)[n+]2C.[Br-]
CD50 (Mus musculus [15]): 0.2 mg/kg | CD50 (Mus musculus [16]): 6.6 mg/kg
